Screening data: PubChem BioAssay, several laboratories
Compounds with a hit are over-represented: about 1.7% of the library has one in this group of screens.
TPT1 inhibitor: Candida albicans TPT1 enzyme inhibitors, primary screen, biochemical, fluorescence polarization. tRNA 2'-phosphotransferase TPT1 (Candida albicans SC5314). 0.81% of 300,000 active. inhibition, % at 5 µM. recombinant caTPT1, FP RNA substrate dephosphorylation;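 active = inhibition above the mean of all tested compounds plus 3 SD, set per screening campaign, cut at about 24% in these data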;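 also: plate controls were DMSO alone for no effect and ferristatin control at 100 nM for full effect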
HNF4A DNA FP: change in binding of human HNF4A to DNA, primary screen, biochemical, fluorescence polarization, FITC-DNA; 0.3% of 360,000 active; 1 h; activity change, % at 10 µM; Hepatocyte nuclear factor 4-alpha (Homo sapiens), P41235; in the data active = activity change above about 30%, passing the limit was not always enough
IDE act: human IDE activators in live cells, primary screen, fluorescence polarization, HEK cells, FAbeta-B substrate. Insulin-degrading enzyme (Homo sapiens), P14735. FAbeta-B cleavage; 0% vehicle, 100% cell-free pure enzyme wells. activation, % at 5.96 µM. 0.073% of 340,000 active;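 active = activation above the mean of all tested compounds plus 3 SD, set per screening campaign, cut at about 17% in these data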
Rpn11 block: Rpn11 (PSMD14) deubiquitinase inhibitors, primary screen, biochemical, fluorescence polarization, uHTS; human 26S proteasome, Ub4-pepOG fluorescence polarization; 20S core pre-blocked with epoxomicin; 0.59% of 360,000 active; calls only at 20 µM; 26S proteasome non-ATPase regulatory subunit 14 (Homo sapiens), O00487; AID 588493, 2011;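 active = inhibition at 20 µM, scaled to each plate's controls, above about 33%, limit read from the data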
IDE cell inh: human IDE inhibitors in live cells, primary screen, fluorescence polarization, HEK cells, FAbetaB substrate; FAbetaB cleavage; 0.41% of 320,000 active; Insulin-degrading enzyme (Homo sapiens), P14735; inhibition, % at 5.59 µM;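 active = percent inhibition above the average of all tested compounds plus 3 SD, set per screening campaign, cut at about 16% in these data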;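 also: IDE supplied by intact live HEK cells; FP after avidin binding of uncleaved biotin substrate so inhibition keeps polarization high; 0% = DMSO wells and 100% = 60 µM reference IDE inhibitor Ii1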
CSN deneddyl inh: inhibitors of CSN-mediated cullin deneddylation, primary screen, biochemical, fluorescence polarization, uHTS | 0.38% of 360,000 active | inhibition, % at 12.5 µM | Purified CSN, SCF-Nedd8-OG deneddylation;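 active = pattern-corrected inhibition above about 35%, with an unprinted fluorescence ratio check between 0.5 and 1.5, limit read from the data, passing the limit was not always enough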;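 also: 0% = enzyme with substrate and 100% = substrate without enzyme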
Target sequence (Q92905 whole entry, looked up, one chain of several): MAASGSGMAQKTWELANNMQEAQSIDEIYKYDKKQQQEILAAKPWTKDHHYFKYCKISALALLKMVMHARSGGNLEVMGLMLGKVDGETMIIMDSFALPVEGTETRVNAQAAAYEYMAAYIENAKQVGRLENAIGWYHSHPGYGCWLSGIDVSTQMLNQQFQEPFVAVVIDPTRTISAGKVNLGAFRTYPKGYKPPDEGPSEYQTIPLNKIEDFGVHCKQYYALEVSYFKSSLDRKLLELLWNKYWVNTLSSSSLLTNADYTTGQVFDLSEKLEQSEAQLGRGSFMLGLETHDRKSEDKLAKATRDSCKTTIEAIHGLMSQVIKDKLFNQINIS
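Detection – fluorescence polarization · System – HEK293T-derived human Csn5 enzyme · Controls – substrate-only high control, full reaction low control · Timing – 90 min, room temperature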
caTPT1 confirm: Candida albicans TPT1 inhibitors, confirmation, biochemical, fluorescence polarization, triplicate; shares compounds with TPT1 inhibitor; recombinant caTPT1, RNase T1 coupled; inhibition, % at 5 µM; 74% of 2,400 active;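 active = inhibition above the primary screen limit, the mean inhibition of all tested compounds plus 3 SD, cut at about 25% in these data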
RNase T1 inh: RNase T1 inhibitors, counter-screen for TPT1 inhibitor project, biochemical, fluorescence polarization | shares compounds with TPT1 inhibitor | RNase T1 cleavage, 1536-well | inhibition, % at 5 µM | 83% of 2,400 active | AID 2153, 2009;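 active = inhibition above the solvent-only control well mean plus 3 SD, limit set per screening run, cut at about 23% in these data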;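 also: plate controls were DMSO wells with enzyme for no effect and wells without RNase T1 for full effect; inhibitors block cleavage so intact labeled substrate keeps polarization high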
Target sequence (P00651 whole entry, looked up): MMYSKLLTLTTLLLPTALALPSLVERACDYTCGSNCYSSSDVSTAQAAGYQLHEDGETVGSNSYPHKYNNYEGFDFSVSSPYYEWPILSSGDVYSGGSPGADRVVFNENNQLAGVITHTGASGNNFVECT
The depositor's hits bear a star; i = inactive; / = no result given; + = active, no number.

SMILES | TPT1 inhibitor | HNF4A DNA FP | IDE act | Rpn11 block | IDE cell inh | CSN deneddyl inh | caTPT1 confirm | RNase T1 inh
CC(CN1CCCCC1)OC(=O)c1cccc(F)c1 (configuration not stated) | 6.3 | 3.6 | 6.8 | i | 1.1 | 1.3 | / | /
O=C1CC(=O)N(CCNc2ncc(C(F)(F)F)cc2Cl)C(=O)N1 | 38.3* | 17.1 | -0.4 | i | -0.6 | 79.3 | 23.4 | 38.9*
CC1(C)Cc2c(c(=S)nc(-c3ccccc3)n2CCO)CO1 | -8.2 | 4.3 | -6.1 | i | 3.6 | 3.9 | / | /
O=C(CC1SC(=O)N(c2ccccc2)C1=O)Nc1cccc2ccccc12 (configuration not stated) | -1.3 | -0.1 | -8.1 | i | -1.1 | 5.2 | / | /
COCCCNc1nc2c(-c3ccc(Cl)cc3)nnn2c2ccccc12 | -2.3 | 0.9 | 4.7 | i | 0.8 | 13.3 | / | /
COc1ccccc1Cc1c(C2CCCCC2)nc2ccc(Cl)cn12 | / | 16.8 | / | i | / | 59.9* | / | /
CN(C)c1ccc(/C=C2\CCCc3c2nc2ccccc2c3C(=O)O)cc1 | 25.4* | 5.7 | -5.2 | i | -3.0 | 0.3 | 28.3* | 39.0*
Cc1cc2nccc(-c3ccc(F)cc3)n2n1 | 0.3 | -0.3 | 0.6 | i | -0.3 | 0.5 | / | /
CC1(C)Cc2c(c(N3CCOCC3)nc3sc(-c4ccc(C(=O)O)o4)c(N)c23)CO1 | 32.8* | 84.8* | 3.9 | / | 0.4 | 61.8* | 35.0* | 46.9*
COc1cc(/C=N/NC(=O)c2cccc([N+](=O)[O-])c2)cc(OC)c1O | 0.3 | 0.1 | 1.4 | i | 2.9 | 3.9 | / | /
CC(C)(S)[C@@H](N)C(=O)O | / | 3.2 | 1.9 | i | 3.9 | -3.2 | / | /
CCNc1ccc(Br)cc(C(=O)/C=C/c2c(Cl)cccc2Cl)c1=O | 70.3* | 2.5 | -5.0 | + | 3.2 | 36.5* | 75.3* | 84.2*
CCN(CC)c1ccc(NC(=O)Cn2c(C(C)NC(=O)c3ccccc3)nc3ccccc32)cc1 (configuration not stated) | 52.7* | 1.3 | 2.1 | i | 4.7 | -15.8 | 8.2 | 10.7
CN(c1ccccc1)S(=O)(=O)c1cccc(NC(=O)CN2CCCc3ccccc32)c1 | 37.1* | 10.1 | 8.3 | i | -2.2 | 4.7 | 25.0* | 37.0*
CCC(C)n1c(-c2ccco2)nc2nc3ccccc3nc21 (configuration not stated) | 26.7* | / | / | / | 5.8 | / | 14.9 | 19.4
CCCC(NC(=O)CCc1c(C)c2cc3c(C)c(C)oc3cc2oc1=O)C(=O)NC(Cc1ccc(Cl)cc1)C(=O)O (configuration not stated) | / | 4.9 | / | i | / | 37.1* | / | /
O=C(c1cccc(Cl)c1)N1CCN(Cc2ccccc2F)CC1 | 1.8 | -4.2 | 0.8 | i | -0.1 | 0.1 | / | /
CCOC(=O)c1c(Nc2ccc(Cl)cc2)sc(/C=C2\C=Nc3ccccc32)c1O | 35.6* | 44.6* | 4.3 | / | 5.1 | 17.5 | 45.7* | 54.4*
CC(C)CN1C(=O)NC(NC(=O)c2ccco2)(C(F)(F)F)C1=O (configuration not stated) | -2.1 | 38.6* | -0.2 | i | 3.8 | -0.9 | / | /
CCc1cccc(NC(=O)C2CCN(S(=O)(=O)c3ccc4c(c3)NC(=O)CO4)CC2)c1 | -0.8 | -1.0 | -1.2 | i | -0.7 | 1.9 | / | /
